The values that follow come from ChEMBL document CHEMBL1136847, “Syntheses and potential anti-prostate cancer activities of ionone-based chalcones” (Bioorg Med Chem Lett, 2009).

One assay deals with LNCaP. Nature of the assay: Cytotoxicity against androgen-dependent human LNCAP cells with T877A AR mutant after 72 hrs by MTT assay. The format is functional, cell-based. The method in brief: (§1)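 Cells seeded at 6000–7000 per well in RPMI 1640 with 10% FBS, penicillin and streptomycin, left overnight, then exposed to a range of concentrations from DMSO stock (final DMSO 0.5%) for 72 h. MTT added for a further 2 h and formazan from viable cells read. IC50 taken from survival curves, 50% inhibition relative to 0.5% DMSO control; top concentration 150 µM.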
A general note: Formazan colour is commonly taken as a measure of viable cells.

A further assay relates to PC-3. Nature of the assay: Cytotoxicity against androgen-independent human PC3 cells after 72 hrs by MTT assay. To be noted: for IC50: PC-3, 72 h. The format is functional, cell-based. The method in brief:
as §1

The nature of assay [1]: Cytotoxicity against androgen-dependent human MDA PCa 2b cells with T877A/L701H AR mutant after 72 hrs by MTT assay. It is filed as functional, cell-based. The method in brief:
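Seeded at 6000–7000 cells per well in BRFF-HPC1 medium with 20% FBS, incubated overnight, then treated with serial concentrations diluted from DMSO stock (final DMSO 0.5%) for 72 h. Viability by MTT, 2 h with reagent, formazan measured. IC50 from survival curves as 50% inhibition versus 0.5% DMSO vehicle; maximum concentration tested 150 µM.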

A further assay has as its system CWR22R. The assay can be described thus: Cytotoxicity against human 22Rv1 cells with H874Y AR mutant after 72 hrs by MTT assay. It is filed as functional, cell-based. To be noted: 22Rv1, 72 h. The method in brief: as §1
Assay [2] can be described thus: Cytotoxicity against androgen-independent human C4-2B cells with T877A mutant after 72 hrs by MTT assay. The format is functional, cell-based. The conditions noted are these: LNCaP C4-2B. The method in brief:
as §1

The nature of assay [3]: Cytotoxicity against human RWPE1 cells after 72 hrs by MTT assay. The format is cell-based. The conditions noted are these: RWPE-1, 72 h. The method in brief:
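Non-tumorigenic prostate epithelial line plated at 6000–7000 cells per well in keratinocyte serum-free medium with 0.05 mg/mL bovine pituitary extract and 5 ng/mL EGF; overnight attachment, then compounds at various concentrations in 0.5% final DMSO for 72 h. MTT 2 h, formazan read; IC50 from survival curves versus DMSO control.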

Activity calls are given as the source filed them. No cut-off for these calls is given here.

As usually defined, the IC50 is the concentration at which inhibition is half-maximal. Read a low IC50 as higher potency. For `CCOC(OCC)c1cccc(/C=C/C(=O)/C=C/C2=C(C)C(O)CCC2(C)C)c1` (centres undefined), the IC50 with LNCaP amounted to 1.8 µM; in the assay with PC-3, 4.7 µM.

Turning to `CC1=C(/C=C/C(=O)/C=C/c2cc([N+](=O)[O-])ccc2Cl)C(C)(C)CCC1`, the IC50 with LNCaP came out at 4.2 µM; with PC-3 it was 18.9 µM.

In the case of `CC1=C(/C=C/C(=O)/C=C/c2ccc(F)c(C(F)(F)F)c2)C(C)(C)CCC1O` (centres undefined), the IC50 was found to be 2.2 µM with LNCaP; 10 µM in assay [1]; 3.2 µM in the assay on CWR22R; 7.3 µM in the assay on PC-3; 7.3 µM in assay [2].

Turning to `COc1ccc(/C=C/C(=O)/C=C/C2=C(C)CCCC2(C)C)cc1O`, the IC50 in the assay on LNCaP amounted to 9.9 µM; in the assay on PC-3, 37.4 µM.

For `CC1=C(/C=C/C(=O)/C=C/c2ccccc2)C(C)(C)CCC1O` (centres undefined), the IC50 with LNCaP was determined as 5.8 µM; in assay [1], 12.6 µM; with CWR22R it was 8 µM; in the assay on PC-3 it was 15.5 µM; in assay [2], 1.8 µM.

Regarding `CC1=CCCC(C)(C)C1/C=C/C(=O)/C=C/c1cc(C(F)(F)F)ccc1F` (centres undefined), the IC50 was found to be 1.7 µM with LNCaP; 3 µM in assay [1]; 3.5 µM in the assay with CWR22R; 3.1 µM with PC-3; 4.7 µM in assay [2].

For the molecule `CC1=C(/C=C/C(=O)/C=C/c2ccc([N+](=O)[O-])cc2)C(C)(C)CCC1O` (centres undefined), the IC50 with LNCaP stood at 4.2 µM; in the assay on CWR22R, 4.1 µM; with PC-3, 15 µM.

Turning to `CC1=C(/C=C/C(=O)/C=C/c2ccc(C(F)(F)F)cc2)C(C)(C)CCC1O` (centres undefined), the IC50 was found to be 3 µM with LNCaP, 9.3 µM in assay [1], 3.2 µM in the assay on CWR22R and 10.2 µM with PC-3.

For `CC1=C(/C=C/C(=O)/C=C/c2cccc(F)c2)C(C)(C)CCC1O` (centres undefined), the IC50 in the assay with LNCaP is 4.4 µM; in the assay on CWR22R it was 5.6 µM; with PC-3, 16 µM.

As to `CC1=C(/C=C/C(=O)/C=C/c2cccc(C(F)(F)F)c2F)C(C)(C)CCC1O` (centres undefined), the IC50 was found to be 1.1 µM with LNCaP and 2.1 µM in the assay on PC-3.

`CC1=C(/C=C/C(=O)/C=C/c2cccc(C#N)c2)C(C)(C)CCC1O` (centres undefined): the IC50 came to 1.8 µM in the assay on LNCaP, 2.2 µM with CWR22R, 1.9 µM in assay [3] and 7.2 µM with PC-3.

`CC1=C(/C=C/C(=O)/C=C/c2cccc(C(F)(F)F)c2)C(C)(C)CCC1`: the IC50 turned out to be 2.8 µM with LNCaP and 7.7 µM with PC-3.

With `CC1=C(/C=C/C(=O)/C=C/c2cc(C(F)(F)F)cc(C(F)(F)F)c2)C(C)(C)CCC1`, the IC50 in the assay with LNCaP was found to be 8.7 µM; with PC-3, 7.2 µM.

With `CC1=C(/C=C/C(=O)/C=C/c2cccc([N+](=O)[O-])c2)C(C)(C)CCC1O` (centres undefined), the IC50 is 2 µM with LNCaP; 6 µM in assay [1]; 1.9 µM with CWR22R; 1.9 µM in assay [3]; 5.8 µM in the assay on PC-3.

For the molecule `CC1=CCCC(C)(C)C1/C=C/C(=O)/C=C/c1cccc([N+](=O)[O-])c1` (centres undefined), the IC50 is 3.3 µM with LNCaP; 5.9 µM in assay [1]; 4.7 µM with CWR22R; 2.9 µM in the assay on PC-3; 4 µM in assay [2].

Consider `CC1=CCCC(C)(C)C1/C=C/C(=O)/C=C/c1ccccc1C(F)(F)F` (centres undefined), for which the IC50 turned out to be 22.6 µM in the assay on LNCaP, 18.4 µM in the assay with CWR22R, 19 µM in the assay with PC-3 and 11.7 µM in assay [2].

On to `CC1=C(/C=C/C(=O)/C=C/c2cc(C(F)(F)F)ccc2F)C(C)(C)CCC1O` (centres undefined), for which the IC50 stood at 1.7 µM in the assay with LNCaP, 2 µM with CWR22R and 3.6 µM in the assay with PC-3.

As for `CC1=C(/C=C/C(=O)/C=C/c2c(F)cccc2C(F)(F)F)C(C)(C)CCC1O` (centres undefined), the IC50 in the assay with LNCaP is 4.9 µM; in the assay with CWR22R it was 8.9 µM; in the assay with PC-3 it was 8.8 µM.

In the case of `CC1=C(/C=C/C(=O)/C=C/c2cc(C(F)(F)F)cc(C(F)(F)F)c2)C(C)(C)CCC1O` (centres undefined), the IC50 with LNCaP turned out to be 2.1 µM; in assay [1], 3.5 µM; with CWR22R, 2.2 µM; in the assay on PC-3 it was 7 µM.

As to `CC1=C(/C=C/C(=O)/C=C/c2ccc(O)c([N+](=O)[O-])c2)C(C)(C)CCC1`, the IC50 in the assay with LNCaP is 26.8 µM; in the assay on PC-3, over 50 µM.

Consider `CC1=C(/C=C/C(=O)/C=C/c2ccccc2C(F)(F)F)C(C)(C)CCC1O` (centres undefined), for which the IC50 came out at 2.9 µM with LNCaP, 2.9 µM in assay [1], 2.3 µM in the assay on CWR22R and 3.7 µM with PC-3.

With `COc1cccc(/C=C/C(=O)/C=C/C2=C(C)C(O)CCC2(C)C)c1` (centres undefined), the values for the IC50 in the assay on LNCaP and in the assay on PC-3 were 4.9 µM and 6.5 µM, respectively.

Regarding `CC1=C(/C=C/C(=O)/C=C/c2cccc(C)c2)C(C)(C)CCC1O` (centres undefined), the IC50 was determined as 4.1 µM in the assay on LNCaP, 19 µM in assay [1], 4.4 µM in the assay with CWR22R and 6.2 µM in the assay on PC-3.

`CC1=C(/C=C/C(=O)/C=C/c2cc(C(F)(F)F)ccc2C(F)(F)F)C(C)(C)CCC1O` (centres undefined): the figures for the IC50 (in the assay with LNCaP; in assay [1]; in the assay with PC-3) were 3.2 µM, 4 µM and 1.9 µM, respectively.

For `CC1=CCCC(C)(C)C1/C=C/C(=O)/C=C/c1cccc(C(F)(F)F)c1` (centres undefined), the IC50 turned out to be 1 µM with LNCaP; 4.4 µM in assay [1]; 2.9 µM in the assay with CWR22R; 5.2 µM in the assay with PC-3; 4.4 µM in assay [2].

As to `CC1=CCCC(C)(C)C1/C=C/C(=O)/C=C/c1ccccc1F` (centres undefined), the IC50 in the assay on LNCaP worked out at 1.6 µM; in assay [1], 8.3 µM; in the assay with CWR22R, 9.4 µM; with PC-3 it was 4.8 µM; in assay [2] it was 6 µM.

Take `CC1=C(/C=C/C(=O)/C=C/c2cccc(C)c2)C(C)(C)CCC1`: the values for the IC50 in the assay on LNCaP and with PC-3 were 17.8 µM and 35 µM, respectively.

Consider `CC1=C(/C=C/C(=O)/C=C/c2cccc([N+](=O)[O-])c2)C(C)(C)CCC1`, for which the figures for the IC50 in the assay with LNCaP and with PC-3 were 2.7 µM and 10 µM, respectively.

Turning to `CCOc1ccc(/C=C/C(=O)/C=C/C2=C(C)CCCC2(C)C)cc1OCC`, the IC50 in the assay with LNCaP was 8.2 µM; with PC-3, over 50 µM.

For the molecule `COc1ccc(/C=C/C(=O)/C=C/C2=C(C)CCCC2(C)C)cc1OC`, the IC50 with LNCaP worked out at 9.5 µM; with PC-3 it was 42 µM.

Take `CC1=CCCC(C)(C)C1/C=C/C(=O)/C=C/c1ccc(C(F)(F)F)cc1` (centres undefined): the IC50 in the assay on LNCaP amounted to 4.7 µM; in assay [1] it was 7 µM; with CWR22R, 3.3 µM; in the assay with PC-3, 7.9 µM; in assay [2], 5.2 µM.

In the case of `CC1=C(/C=C/C(=O)/C=C/c2ccc(F)cc2)C(C)(C)CCC1O` (centres undefined), the IC50 is 3.9 µM in the assay on LNCaP, 7.5 µM in the assay with CWR22R, 6.2 µM in the assay on PC-3 and 4 µM in assay [2].

As for `CC1=CCCC(C)(C)C1/C=C/C(=O)/C=C/c1cccc(C)c1` (centres undefined), the IC50 in the assay on LNCaP came to 12.2 µM; in the assay with CWR22R, 15.2 µM; in the assay with PC-3, 5.9 µM; in assay [2] it was 6.2 µM.

Regarding `CC1=C(/C=C/C(=O)/C=C/c2ccc(C(F)(F)F)cc2)C(C)(C)CCC1`, the IC50 with LNCaP was 9.1 µM; with PC-3 it was 12 µM.

With `CC1=C(/C=C/C(=O)/C=C/c2cccc(F)c2)C(C)(C)CCC1`, the IC50 in the assay with LNCaP stood at 12.9 µM; in the assay with PC-3 it was 18.7 µM.

Consider `CC1=C(/C=C/C(=O)/C=C/c2cc(F)cc(C(F)(F)F)c2)C(C)(C)CCC1O` (centres undefined), for which the results for the IC50 in the assay with LNCaP, in the assay with CWR22R and with PC-3 were 1.1 µM, 2.4 µM and 3 µM, respectively.

Turning to `CC1=C(/C=C/C(=O)/C=C/c2ccccc2F)C(C)(C)CCC1O` (centres undefined), the IC50 in the assay on LNCaP was 2.9 µM; with CWR22R it was 3.3 µM; in the assay with PC-3, 10.4 µM.

For the molecule `CC1=C(/C=C/C(=O)/C=C/c2ccc(F)cc2)C(C)(C)CCC1`, the IC50 in the assay on LNCaP was determined as 7.3 µM; in the assay on PC-3, 25.8 µM.

For `COc1cc(/C=C/C(=O)/C=C/C2=C(C)CCCC2(C)C)ccc1O`, the IC50 in the assay on LNCaP turned out to be 9.5 µM; in the assay with PC-3, 21.3 µM.

Molecule `CC(=O)/C=C/C1C(C)=CCCC1(C)C` (stereo not drawn) [ALPHA-IONONE] gave an IC50 in the assay with LNCaP of 151 µM. Besides, the outcome in the assay with PC-3 was inactive.

As for `CC1=C(/C=C/C(=O)/C=C/c2ccc(C(F)(F)F)cc2F)C(C)(C)CCC1O` (centres undefined), the results for the IC50 with LNCaP, in the assay with CWR22R and with PC-3 were 2.6 µM, 3.8 µM and 4.6 µM, respectively.

As for `CC1=C(/C=C/C(=O)/C=C/c2ccc(-c3ccccc3)cc2)C(C)(C)CCC1`, the IC50 amounted to 14.8 µM in the assay with LNCaP and 47.8 µM with PC-3.

`CC1=C(/C=C/C(=O)/C=C/c2ccccc2F)C(C)(C)CCC1`: the values for the IC50 with LNCaP and with PC-3 were 10.7 µM and 22.1 µM, respectively.
